Data set [1] is described as follows: Effect on TNF-alpha level in standard diet fed Wistar rat serum at 20 mg/kg/day, ip administered for 4 weeks by ELISA. The format is toxicity, organism-based. The following applies: in vivo, 672 h. In outline: (§1)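 Male Wistar rats on HFD or SD for 12 weeks received 20 mg/kg/day i.p. (saline, 2% DMSO, 5% Cremophor-EL) or vehicle for the last 28 days. Circulating IL-1β, TNF-α, BNP and Gal-3 quantified by ELISA in blood collected after sacrifice. n=6–7 per group.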

A short description of data set [2]: Effect on developed LVP recovery in high diet fed obese Wistar rat model at 20 mg/kg/day, ip administered for 4 weeks (reference value: 54 +/-6 mmHg). The class given is toxicity, organism-based. The conditions noted are these: in vivo, 672 h.
Data set [3] in a line: n-Octanol/water distribution coefficient, log D of the compound at pH 7.4 measured after 4 hrs by shake flask method. The class given is physicochemical. The essentials: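 Shake-flask at room temperature between n-octanol and 50 mM phosphate buffer pH 7.4, ionic strength 0.15 M KCl. Phases were pre-saturated by 4 h shaking. Compound at about 0.1 mg/ml in buffer, shaken about 20 min with n-octanol, then centrifuged at 10000 rpm for 10 min.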

A short description of data set [4]: Drug metabolism in human serum assessed as half time for compound hydrolysis to 2-(5-(2-Chlorobenzyl)-2-oxo-1,3,4-oxadiazol-3(2H)-yl)acetic acid at 100 uM by RP-HPLC analysis. The class given is ADME, cell-free. The essentials: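 Compound at 100 μM final (from 10 mM DMSO stock) in human male AB serum held at 37 °C. Aliquots at intervals deproteinized with CH3CN/0.1% TFA, centrifuged, filtered and analysed by RP-HPLC against calibration standards. Pseudo-first-order t1/2 from exponential decay fit; three experiments.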

For data set [5], the system named is Rattus norvegicus. Put plainly: Cardioprotective activity against high fat diet fed-induced metaflammation Wistar rat model assessed as reduction in myocardial damage by measuring reduction in plasma Gal-3level at 20 mg/kg/day, ip administered for 4 weeks by ELISA. The format is functional, organism-based. In outline: as §1
A short description of data set [6]: Effect on Gal-3 level in standard diet fed Wistar rat plasma at 20 mg/kg/day, ip administered for 4 weeks. The class given is toxicity, organism-based. The conditions noted are these: in vivo, 672 h. The essentials:
as §1

The subject of data set [7] is Rattus norvegicus. The data set can be described thus: Antiinflammatory activity against high fat diet fed-induced metaflammation Wistar rat model assessed as reduction in HFD-induced anthropometric alterations by measuring reduction in cardiac somatic index at 20 mg/kg/day, ip administered for 4 weeks. The format is functional, organism-based. The essentials: (§2)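 Male Wistar rats on high-fat diet (60% kcal fat) or standard diet for 12 weeks; 20 mg/kg/day i.p. or vehicle (saline, 2% DMSO, 5% Cremophor-EL) over the last 28 days. Body weight recorded weekly. After sacrifice, abdominal, epididymal, retroperitoneal and perirenal fat, liver and heart excised and weighed. Cardiac somatic index = heart weight/body weight ×100. n=6–7 per group.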

The nature of data set [8]: Effect on BNP level in standard diet fed Wistar rat plasma at 20 mg/kg/day, ip administered for 4 weeks. The format is toxicity, organism-based. The following applies: in vivo, 672 h. In outline: as §1
Data set [9] deals with Rattus norvegicus. The data set can be described thus: Cardioprotective activity against myocardial ischemia/reperfusion injury-induced contractile impairment and high fat diet fed obese Wistar rat model assessed as developed LVP recovery at 20 mg/kg/day, ip administered for 4 weeks followed by excised heart exposed to global ischemia for 30 mins and reperfusion for 120 mins and measured at the end of reperfusion (reference value: 32 +/-4 mmHg). The class given is functional.

Data set [10] has as its system Rattus norvegicus. The data set can be described thus: Antiinflammatory activity against high fat diet fed-induced metaflammation Wistar rat model assessed as reduction in HFD-induced anthropometric alterations by measuring reduction in abdominal fat deposition at 20 mg/kg/day, ip administered for 4 weeks. The format is functional, organism-based. The essentials: as §2

Data set [11] in a line: Effect on left ventricular end diastolic pressure in high diet fed obese Wistar rat model at 20 mg/kg/day, ip administered for 4 weeks (reference value: 6+/-0.2 mm Hg). The format is toxicity, organism-based. The conditions noted are these: in vivo, 672 h.
For data set [12], the system named is Rattus norvegicus. Put plainly: Antiinflammatory activity against high fat diet fed-induced metaflammation Wistar rat model assessed as reduction in HFD-induced anthropometric alterations by measuring reduction in perirenal fat deposition at 20 mg/kg/day, ip administered for 4 weeks. The format is functional, organism-based. In outline:
as §2

Data set [13] in a line: Effect on glyco-metabolic profile in standard diet fed Wistar rat assessed as effect on HDL cholesterol level in plasma at 20 mg/kg/day, ip administered for 4 weeks. The conditions noted are these: in vivo, 672 h. The class given is toxicity, organism-based. The essentials:
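Rats fed HFD or SD for 12 weeks, dosed 20 mg/kg/day i.p. in saline/2% DMSO/5% Cremophor-EL during the final 28 days. Serum obtained after sacrifice by centrifuging blood at 2000 x g, 10 min, 4 °C. Glucose read by glucometer; total, HDL and LDL cholesterol and triglycerides measured with commercial kits. n=6–7 per group.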

Data set [14] concerns Rattus norvegicus. The data set can be described thus: Cardioprotective activity against ischemia/reperfusion-induced myocardial injury and high diet fed obese Wistar rat model assessed as decrease in LDH activity in coronary effluents at 20 mg/kg/day, ip administered for 4 weeks followed by excised heart exposed to global ischemia for 30 mins and reperfusion for 120 mins and measured during first 20 mins of reperfusion by spectrophotometric analysis. The class given is functional, organism-based. The essentials:
(§3)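 HFD or SD rats, dosed 20 mg/kg/day i.p. for the final 28 days, anaesthetised with ethyl carbamate (2 g/kg i.p.). Hearts Langendorff-perfused with Krebs–Henseleit buffer (pH 7.4, 37 °C, 12 ml/min); 40 min stabilization, 30 min global no-flow ischemia, 120 min reperfusion. Coronary effluent collected on ice before ischemia and at 10, 20, 30 min reperfusion; LDH activity by McQueen method. n=6–7.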

For data set [15], the system named is Rattus norvegicus. The data set can be described thus: Cardioprotective activity against myocardial ischemia/reperfusion injury-induced contractile impairment and standard diet fed Wistar rat model assessed as left ventricular end diastolic pressure at 20 mg/kg/day, ip administered for 4 weeks followed by excised heart exposed to global ischemia for 30 mins and reperfusion for 120 mins and measured at the end of reperfusion (reference value: 21 +/-2 mmHg). The format is functional.

Data set [16] in a line: Effect on developed LVP recovery in standard diet fed Wistar rat model at 20 mg/kg/day, ip administered for 4 weeks (reference value: 69 +/-4 mmHg). The class given is toxicity, organism-based. The following applies: in vivo, 672 h.
For data set [17], the system named is Rattus norvegicus. The data set can be described thus: Inhibition of ischemia/reperfusion-induced oxidative stress in ischemia/reperfusion-induced myocardial injury and standard diet fed Wistar rat model assessed as increase in cardiac SOD activity at 20 mg/kg/day, ip administered for 4 weeks followed by excised heart exposed to global ischemia for 30 mins and reperfusion for 120 mins. The class given is functional, organism-based. The essentials: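 Same rat diet, dosing and ischemia/reperfusion protocol. LV homogenized in 50 mM Tris-HCl pH 8.2 with 1 mM DTPA and centrifuged at 20,000 x g for 20 min. Supernatant mixed with 0.2 mM pyrogallol, autoxidation followed at 420 nm for 3 min. Activity given as % pyrogallol autoxidation relative to sham; 1 U inhibits the rate by 50%.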

Data set [18] concerns Rattus norvegicus. The data set can be described thus: Cardioprotective activity against ischemia/reperfusion-induced myocardial injury and standard diet fed Wistar rat model assessed as decrease in LDH activity in coronary effluents at 20 mg/kg/day, ip administered for 4 weeks followed by excised heart exposed to global ischemia for 30 mins and reperfusion for 120 mins and measured during first 20 mins of reperfusion by spectrophotometric analysis. The format is functional, organism-based. The essentials: as §3

A short description of data set [19]: Drug metabolism in human THP-1 cells assessed as half time for compound hydrolysis to 2-(5-(2-Chlorobenzyl)-2-oxo-1,3,4-oxadiazol-3(2H)-yl)acetic acid at 100 uM by RP-HPLC analysis. The class given is ADME, cell-based. In outline: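 PMA-differentiated THP-1 cells lysed in RIPA buffer. Compound added to lysate at 100 μM final (from 10 mM DMSO stock) at 37 °C. Aliquots at intervals deproteinized with CH3CN/0.1% TFA and quantified by RP-HPLC against standards. Pseudo-first-order t1/2 from exponential decay fit; three experiments.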

Calls of active or inactive are those of the source. No cut-off for these calls is given here.

Take `CCOC(=O)Cn1nc(Cc2ccccc2Cl)oc1=O`: the Activity entry in [1] is recorded as “Non-Toxic”; in data set [2], 64 mmHg; in [6], “Non-Toxic”; in data set [8], “Non-Toxic”; in data set [9], 65 mmHg; in [11] it was 4 mmHg. Besides, the Activity result in data set [13] is given as “Non-Toxic”; in data set [15], 13 mmHg; in data set [16], 65 mmHg. For the same compound, the logD at 4 h in [3] is 2.03. The half-life at 100 µM in data set [4] was 4 h; in data set [19], 1.08 h. For the same compound, the result in data set [5], in data set [7], in data set [10], in data set [12], in data set [14] and in data set [18] was Active. For the same compound, the inhibition entry in data set [17] is “Active”.
